Data as given in ChEMBL document CHEMBL3627681, “Synthesis and biological evaluation of 1,3-diaryl pyrazole derivatives as potential antibacterial and anti-inflammatory agents” (2015).
Values after ≈ are worked out from the molar mass of the structure shown.

system: Staphylococcus aureus; test: Antibacterial activity against Staphylococcus aureus 209 after 24 hrs by two-fold serial dilution method; type: functional; conditions: Staphylococcus aureus, 209, 24 h
Outline: (§1)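 Broth microdilution in Mueller-Hinton broth. Bacteria grown to mid-log phase, diluted 1000-fold, and inoculated at 10⁵ CFU/mL. Test compounds in DMSO, final DMSO not above 0.05%, final concentrations 64-0.5 µg/mL. Incubation 24 h at 37 °C, growth read as absorbance at 650 nm. MIC taken as the lowest concentration giving complete growth inhibition. Run three times.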

Point of comparison: `N=C(N)N/N=C/c1cn(-c2ccccc2)nc1-c1ccc(F)cc1`, MIC 8 µg/mL (≈ 24.8 µM). Against it:
- N=C(N)N/N=C/c1cn(-c2ccc([N+](=O)[O-])cc2[N+](=O)[O-])nc1-c1ccccc1Br — the same, 8 µg/mL (≈ 16.9 µM)
- N=C(N)N/N=C/c1cn(-c2ccccc2)nc1-c1ccc(Cl)cc1 — higher, > 64 µg/mL

system: Staphylococcus aureus; test: Antibacterial activity against Staphylococcus aureus 503 after 24 hrs by two-fold serial dilution method; type: functional; conditions: Staphylococcus aureus, 503, 24 h; outline: as §1

Point of comparison: `N=C(N)N/N=C/c1cn(-c2ccc([N+](=O)[O-])cc2[N+](=O)[O-])nc1-c1ccccc1Br`, MIC 4 µg/mL (≈ 8.45 µM). Against it:
- N=C(N)N/N=C/c1cn(-c2ccccc2)nc1-c1ccc(F)cc1 — 4-fold higher, 16 µg/mL (≈ 49.6 µM)
- N=C(N)N/N=C/c1cn(-c2ccccc2)nc1-c1ccc(Cl)cc1 — higher, > 64 µg/mL

system: Candida albicans; test: Antifungal activity against Candida albicans 7535 by two-fold serial dilution method; type: functional; conditions: not given

Point of comparison: `N=C(N)N/N=C/c1cn(-c2ccccc2)nc1-c1ccc(F)cc1`, MIC 8 µg/mL (≈ 24.8 µM). Against it:
- N=C(N)N/N=C/c1cn(-c2ccc([N+](=O)[O-])cc2[N+](=O)[O-])nc1-c1ccccc1Br — 4-fold lower, 2 µg/mL (≈ 4.23 µM)
- N=C(N)N/N=C/c1cn(-c2ccccc2)nc1-c1ccc(Cl)cc1 — higher, > 64 µg/mL

system: Escherichia coli; test: Antibacterial activity against Escherichia coli KCTC 1924 after 24 hrs by two-fold serial dilution method; type: functional; conditions: KCTC 1924, 24 h
Outline: (§2)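 Broth microdilution in Mueller-Hinton broth over final concentrations of 64–0.5. Bacteria were grown to mid-log phase and diluted 1000-fold, then inoculated at 10⁵ CFU/mL. Compounds were dissolved in DMSO, with final DMSO at most 0.05%. Plates were incubated 24 h at 37 °C and growth read as absorbance at 650 nm. MIC is the concentration giving complete growth inhibition. Three independent runs.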

Point of comparison: `N=C(N)N/N=C/c1cn(-c2ccccc2)nc1-c1ccc(F)cc1`, MIC 8 µg/mL (≈ 24.8 µM). Against it:
- N=C(N)N/N=C/c1cn(-c2ccc([N+](=O)[O-])cc2[N+](=O)[O-])nc1-c1ccccc1Br — 2-fold lower, 4 µg/mL (≈ 8.45 µM)
- N=C(N)N/N=C/c1cn(-c2ccccc2)nc1-c1ccc(Cl)cc1 — higher, > 64 µg/mL

system: Staphylococcus aureus; test: Antibacterial activity against methicillin-resistant Staphylococcus aureus CCARM 3506 after 24 hrs by two-fold serial dilution method; type: functional; conditions: CCARM 3506, 24 h; outline: as §1

Point of comparison: `N=C(N)N/N=C/c1cn(-c2ccccc2)nc1-c1ccc(F)cc1`, MIC 8 µg/mL (≈ 24.8 µM). Against it:
- N=C(N)N/N=C/c1cn(-c2ccc([N+](=O)[O-])cc2[N+](=O)[O-])nc1-c1ccccc1Br — 2-fold lower, 4 µg/mL (≈ 8.45 µM)
- N=C(N)N/N=C/c1cn(-c2ccccc2)nc1-c1ccc(Cl)cc1 — higher, > 64 µg/mL

system: Staphylococcus aureus; test: Antibacterial activity against quinolone-resistant Staphylococcus aureus CCARM 3519 after 24 hrs by two-fold serial dilution method; type: functional; conditions: CCARM 3519, 24 h; outline: as §1

Point of comparison: `N=C(N)N/N=C/c1cn(-c2ccccc2)nc1-c1ccc(F)cc1`, MIC 16 µg/mL (≈ 49.6 µM). Against it:
- N=C(N)N/N=C/c1cn(-c2ccc([N+](=O)[O-])cc2[N+](=O)[O-])nc1-c1ccccc1Br — 2-fold lower, 8 µg/mL (≈ 16.9 µM)
- N=C(N)N/N=C/c1cn(-c2ccccc2)nc1-c1ccc(Cl)cc1 — higher, > 64 µg/mL

system: Staphylococcus aureus; test: Antibacterial activity against methicillin-resistant Staphylococcus aureus CCARM 3167 after 24 hrs by two-fold serial dilution method; type: functional; conditions: CCARM 3167, 24 h; outline: as §1

Point of comparison: `N=C(N)N/N=C/c1cn(-c2ccccc2)nc1-c1ccc(F)cc1`, MIC 8 µg/mL (≈ 24.8 µM). Against it:
- N=C(N)N/N=C/c1cn(-c2ccc([N+](=O)[O-])cc2[N+](=O)[O-])nc1-c1ccccc1Br — 2-fold lower, 4 µg/mL (≈ 8.45 µM)
- N=C(N)N/N=C/c1cn(-c2ccccc2)nc1-c1ccc(Cl)cc1 — higher, > 64 µg/mL

system: Pseudomonas aeruginosa; test: Antibacterial activity against Pseudomonas aeruginosa 2004 after 24 hrs by two-fold serial dilution method; type: functional; conditions: Pseudomonas aeruginosa, 2004, 24 h; outline: as §2

`N=C(N)N/N=C/c1cn(-c2ccccc2)nc1-c1ccc(F)cc1` and `N=C(N)N/N=C/c1cn(-c2ccccc2)nc1-c1ccc(Cl)cc1` cannot be ordered by MIC: > 64 µg/mL for the first, > 64 µg/mL for the second.

With `N=C(N)N/N=C/c1cn(-c2ccc([N+](=O)[O-])cc2[N+](=O)[O-])nc1-c1ccccc1Br` the MIC was > 64 µg/mL.

system: Salmonella typhimurium; test: Antibacterial activity against Salmonella typhimurium 2421 after 24 hrs by two-fold serial dilution method; type: functional, Salmonella enterica subsp. enterica serovar Typhimurium; conditions: Salmonella enterica, 2421, 24 h; outline: as §2

Point of comparison: `N=C(N)N/N=C/c1cn(-c2ccc([N+](=O)[O-])cc2[N+](=O)[O-])nc1-c1ccccc1Br`, MIC 16 µg/mL (≈ 33.8 µM). Against it:
- N=C(N)N/N=C/c1cn(-c2ccccc2)nc1-c1ccc(F)cc1 — higher, > 64 µg/mL
- N=C(N)N/N=C/c1cn(-c2ccccc2)nc1-c1ccc(Cl)cc1 — higher, > 64 µg/mL

system: Staphylococcus aureus; test: Antibacterial activity against quinolone-resistant Staphylococcus aureus CCARM 3505 after 24 hrs by two-fold serial dilution method; type: functional; conditions: CCARM 3505, 24 h; outline: as §1

Point of comparison: `N=C(N)N/N=C/c1cn(-c2ccc([N+](=O)[O-])cc2[N+](=O)[O-])nc1-c1ccccc1Br`, MIC 4 µg/mL (≈ 8.45 µM). Against it:
- N=C(N)N/N=C/c1cn(-c2ccccc2)nc1-c1ccc(F)cc1 — 4-fold higher, 16 µg/mL (≈ 49.6 µM)
- N=C(N)N/N=C/c1cn(-c2ccccc2)nc1-c1ccc(Cl)cc1 — higher, > 64 µg/mL

system: Pseudomonas aeruginosa; test: Antibacterial activity against Pseudomonas aeruginosa 2742 after 24 hrs by two-fold serial dilution method; type: functional; conditions: Pseudomonas aeruginosa, 2742, 24 h; outline: as §2

`N=C(N)N/N=C/c1cn(-c2ccccc2)nc1-c1ccc(F)cc1` and `N=C(N)N/N=C/c1cn(-c2ccccc2)nc1-c1ccc(Cl)cc1` cannot be ordered by MIC: > 64 µg/mL for the first, > 64 µg/mL for the second.

With `N=C(N)N/N=C/c1cn(-c2ccc([N+](=O)[O-])cc2[N+](=O)[O-])nc1-c1ccccc1Br` the MIC was > 64 µg/mL.

system: Mus musculus; test: Antiinflammatory activity in mouse assessed as inhibition of xylene-induced ear edema at 50 mg/kg, ip administered 30 mins before xylene challenge relative to control; type: functional; conditions: not given
Outline: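 Mice received compound freshly dissolved in DMSO, 50 mg/kg ip at 0.05 mL/20 g body weight; vehicle controls got DMSO alone. After 30 min, 20 µL xylene was applied to the right ear. After a further 30 min, 7 mm plugs were cut from treated and untreated ears and edema taken as their weight difference. Result is % edema reduction versus vehicle controls.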

Point of comparison: `N=C(N)N/N=C/c1cn(-c2ccc([N+](=O)[O-])cc2[N+](=O)[O-])nc1-c1ccccc1Br`, inhibition in vivo at 50 mg/kg 78.1%. Against it:
- N=C(N)N/N=C/c1cn(-c2ccccc2)nc1-c1ccc(F)cc1 — lower, 61.4%
- N=C(N)N/N=C/c1cn(-c2ccccc2)nc1-c1ccc(Cl)cc1 — lower, 46%

system: Streptococcus mutans; test: Antibacterial activity against Streptococcus mutans 3065 after 24 hrs by two-fold serial dilution method; type: functional; conditions: Streptococcus mutans, 3065, 24 h; outline: as §2

Point of comparison: `N=C(N)N/N=C/c1cn(-c2ccc([N+](=O)[O-])cc2[N+](=O)[O-])nc1-c1ccccc1Br`, MIC 16 µg/mL (≈ 33.8 µM). Against it:
- N=C(N)N/N=C/c1cn(-c2ccccc2)nc1-c1ccc(F)cc1 — higher, > 64 µg/mL
- N=C(N)N/N=C/c1cn(-c2ccccc2)nc1-c1ccc(Cl)cc1 — higher, > 64 µg/mL

system: Staphylococcus aureus; test: Antibacterial activity against Staphylococcus aureus RN4220 after 24 hrs by two-fold serial dilution method; type: functional; conditions: RN4220, 24 h; outline: as §1

Point of comparison: `N=C(N)N/N=C/c1cn(-c2ccc([N+](=O)[O-])cc2[N+](=O)[O-])nc1-c1ccccc1Br`, MIC 4 µg/mL (≈ 8.45 µM). Against it:
- N=C(N)N/N=C/c1cn(-c2ccccc2)nc1-c1ccc(F)cc1 — 2-fold higher, 8 µg/mL (≈ 24.8 µM)
- N=C(N)N/N=C/c1cn(-c2ccccc2)nc1-c1ccc(Cl)cc1 — 4-fold higher, 16 µg/mL (≈ 47.2 µM)

system: Escherichia coli; test: Antibacterial activity against Escherichia coli CCARM 1356 after 24 hrs by two-fold serial dilution method; type: functional; conditions: CCARM 1356, 24 h; outline: as §2

Point of comparison: `N=C(N)N/N=C/c1cn(-c2ccc([N+](=O)[O-])cc2[N+](=O)[O-])nc1-c1ccccc1Br`, MIC 16 µg/mL (≈ 33.8 µM). Against it:
- N=C(N)N/N=C/c1cn(-c2ccccc2)nc1-c1ccc(F)cc1 — higher, > 64 µg/mL
- N=C(N)N/N=C/c1cn(-c2ccccc2)nc1-c1ccc(Cl)cc1 — higher, > 64 µg/mL
